Experimental data taken from ChEMBL document CHEMBL1143670, “An adamantyl-substituted retinoid-derived molecule that inhibits cancer cell growth and angiogenesis by inducing apoptosis and binds to small heterodimer partner nuclear receptor: effects of modifying its carboxylate group on apoptosis, proliferation, and protein-tyrosine phosphatase activity” (J Med Chem, 2007).
Calls of active or inactive are those of the source. The rule behind the calls is not given here.

Experiments:
MDA-MB-231 [1] = test: Induction of apoptosis in MDA-MB-231 cells at 1 uM after 96 hrs; type: functional, Homo sapiens
Method in brief: (§1)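 Apoptotic cells scored by acridine orange staining. KG-1, HL-60R or MDA-MB-231 cells seeded in medium with 5% FBS, incubated overnight, then exposed to compound in Me2SO (0.1% final) for the stated time.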

[2] = Antiproliferative activity against HMVE cells; type: functional, cell-based; details: Homo sapiens
[3] = Inhibition of HMVE cell proliferation at 0.5 uM relative to control; type: functional; details: Homo sapiens
KG-1 [4] = test: Induction of apoptosis in retinoid-resistant KG1 cells at 1 uM after 48 hrs; type: functional, Homo sapiens; method in brief: as §1
KG-1 [5] = test: Growth inhibition of retinoid-resistant KG1 cells at 5 uM after 48 hrs; type: functional; details: Homo sapiens, KG-1, 48 h
Method in brief: (§2)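 KG-1 cells grown in RPMI-1640 with 5% heat-inactivated FBS and gentamycin, seeded in 3 mL medium plus 5% FBS, incubated overnight. Compound then added in Me2SO (0.1% final), cells incubated for the stated time, harvested and counted by hemocytometer.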

MDA-MB-231 [6] = test: Growth inhibition of retinoid-resistant MDA-MB-231 cells after 72 hrs; type: functional, cell-based; details: Homo sapiens, MDA-MB-231, 72 h
Method in brief: (§3)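 Cells seeded at 2 × 10^3 per well for H292 and DU-145 (RPMI-1640, 10% FBS) or 4 × 10^3 for MDA-MB-231 (DMEM, 10% FBS), 37 °C, 6% CO2. After 24 h attachment, treated 72 h with compound in Me2SO (0.1% final); media and compound renewed at 48 h. Viable cells by MTS reduction; triplicates per concentration.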

MDA-MB-231 [7] = test: Growth inhibition of retinoid-resistant MDA-MB-231 cells at 1 uM relative to control; type: functional; details: Homo sapiens; method in brief: as §3
[8] = Growth inhibition of retinoid-resistant H292 cells after 72 hrs; type: functional, cell-based; details: Homo sapiens, NCI-H292, 72 h; method in brief: as §3
[9] = Growth inhibition of retinoid-resistant H292 cells at 1 uM relative to control; type: functional; details: Homo sapiens, NCI-H292; method in brief: as §3
DU-145 [10] = test: Growth inhibition of retinoid-resistant DU145 cells after 72 hrs; type: functional, cell-based; details: Homo sapiens, DU-145, 72 h; method in brief: as §3
DU-145 [11] = test: Growth inhibition of retinoid-resistant DU145 cells at 1 uM relative to control; type: functional; details: Homo sapiens; method in brief: as §3
KG-1 [12] = test: Inhibition of cell proliferation in retinoid-resistant KG1 cells after 48 hrs; type: functional, cell-based; details: Homo sapiens, KG-1, 48 h; method in brief: as §2
KG-1 [13] = test: Inhibition of cell proliferation in retinoid-resistant KG1 cells at 1 uM after 48 hrs relative to control; type: functional; details: Homo sapiens, KG-1, 48 h; method in brief: as §2
[14] = Growth inhibition of primary HMVE cells after 72 hrs; type: functional, cell-based; details: Homo sapiens
Method in brief: (§4)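 Primary HMVE cells, 1 × 10^4 per well in EGM-MV medium, incubated 1 h at 37 °C. Compound in Me2SO added, or Me2SO alone (0.5% final). After 72 h at 37 °C, cells detached with trypsin/EDTA and counted by hemocytometer; three replicates.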

HMVE [15] = test: Induction of apoptosis in HMVE cells assessed as increase in oligonucleosome levels after 20 hrs by ELISA; type: functional, cell-based; details: Homo sapiens
Method in brief: (§5)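 HMVE cells (6 × 10^4 per well) seeded in EGM-MV, incubated 6 h at 37 °C. Then treated 20 h with compound (10–500 nM), 1.0 µM doxorubicin or Me2SO (0.5% final). Cytoplasmic histone-associated DNA fragments in lysate supernatant measured by Cell Death Detection ELISA; triplicates.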

[16] = Induction of apoptosis in HMVE cells at 0.5 uM after 20 hrs relative to adriamycin; type: functional, Homo sapiens; method in brief: as §5
HMVE [17] = test: Inhibition of HMVE cell migration through Matrigel after 5 hrs; type: functional, cell-based; details: Homo sapiens
Method in brief: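 Transwell inserts (8 µm pores) with undersides coated with Matrigel (30 µg/mL), blocked with 1% BSA. HMVE cells from 80% confluent cultures, released enzyme-free, were placed in inserts with compound (0.05–500 nM) or Me2SO (0.01% final). After 5 h at 37 °C, cells on underside fixed, stained with Diff-Quick and counted in three high-power fields per well; mean ± SD of three replicates.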

HMVE [18] = test: Inhibition of HMVE cell tubule formation in Matrigel after 18 hrs; type: functional, cell-based; details: Homo sapiens
Method in brief: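 Trypsinized HMVE cells (5 × 10^4 per well in EGM-MV) plated on gelled Matrigel, held 1 h at 37 °C, then exposed 18 h at 37 °C to 0.25 or 1.0 µM compound or Me2SO (0.05% final). Total tube length measured from phase-contrast images, four random fields per well, three replicates.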

[19] = target: T1, Nuclear receptor subfamily 0 group B member 2 (Homo sapiens) (UniProt Q15466); test: Displacement of [5,5'-3H2]AHPN from recombinant human GST-SHP partner nuclear orphan receptor at 50 uM
T1 sequence (whole entry): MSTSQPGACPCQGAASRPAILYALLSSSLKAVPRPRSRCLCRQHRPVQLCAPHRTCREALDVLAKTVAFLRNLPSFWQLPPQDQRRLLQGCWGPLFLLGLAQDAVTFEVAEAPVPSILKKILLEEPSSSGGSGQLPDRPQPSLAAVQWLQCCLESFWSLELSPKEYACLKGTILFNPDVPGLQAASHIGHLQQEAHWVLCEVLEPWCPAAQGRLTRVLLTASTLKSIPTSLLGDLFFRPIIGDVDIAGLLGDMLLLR
Method in brief: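 GST–human SHP fusion (150–500 ng) on glutathione-Sepharose beads preincubated on ice 45 min with unlabeled compound (50 µM final) in 0.4 mL binding buffer. [5,5′-3H2]AHPN (5 nM final) then added for 2 h at 4 °C. Beads washed, counted by scintillation directly or after elution with 50 mM NaHCO3/1% SDS.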

KG-1 [20] = test: Induction of apoptosis in retinoid-resistant KG1 cells at 5 uM after 48 hrs; type: functional, Homo sapiens; method in brief: as §1
MDA-MB-231 [21] = test: Induction of apoptosis in retinoid-resistant MDA-MB-231 cells at 2 uM after 96 hrs; type: functional, Homo sapiens
[22] = target: T2, Tyrosine-protein phosphatase non-receptor type 11 (Homo sapiens, UniProt Q06124); test: Inhibition of SHP2 PTP by fluorescence spectroscopy
T2 sequence (Q06124 whole entry): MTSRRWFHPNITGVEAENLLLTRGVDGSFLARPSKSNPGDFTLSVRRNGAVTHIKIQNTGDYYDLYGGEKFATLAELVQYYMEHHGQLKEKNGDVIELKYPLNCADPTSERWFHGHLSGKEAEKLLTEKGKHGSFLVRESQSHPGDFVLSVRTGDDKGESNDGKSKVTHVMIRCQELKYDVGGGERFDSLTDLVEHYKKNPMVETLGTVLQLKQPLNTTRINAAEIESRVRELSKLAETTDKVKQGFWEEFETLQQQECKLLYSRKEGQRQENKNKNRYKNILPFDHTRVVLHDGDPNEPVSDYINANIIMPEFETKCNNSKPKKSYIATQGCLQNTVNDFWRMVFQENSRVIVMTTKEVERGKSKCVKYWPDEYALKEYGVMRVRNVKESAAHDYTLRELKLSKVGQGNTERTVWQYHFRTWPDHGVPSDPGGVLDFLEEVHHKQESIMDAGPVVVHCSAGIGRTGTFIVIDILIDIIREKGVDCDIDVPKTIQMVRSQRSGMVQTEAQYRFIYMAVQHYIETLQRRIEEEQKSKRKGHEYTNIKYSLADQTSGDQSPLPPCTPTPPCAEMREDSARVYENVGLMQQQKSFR

[23] = Growth inhibition of primary HMVE cells at 1 uM after 72 hrs; type: functional; details: Homo sapiens; method in brief: as §4
[24] = target: Receptor-type tyrosine-protein phosphatase C, CD45 (Homo sapiens) (UniProt P08575); test: Inhibition of CD45 PTP at 10 uM relative to control by fluorescence spectrometry
Receptor-type tyrosine-protein phosphatase C, CD45 (Homo sapiens), sequence (P08575 whole entry, looked up): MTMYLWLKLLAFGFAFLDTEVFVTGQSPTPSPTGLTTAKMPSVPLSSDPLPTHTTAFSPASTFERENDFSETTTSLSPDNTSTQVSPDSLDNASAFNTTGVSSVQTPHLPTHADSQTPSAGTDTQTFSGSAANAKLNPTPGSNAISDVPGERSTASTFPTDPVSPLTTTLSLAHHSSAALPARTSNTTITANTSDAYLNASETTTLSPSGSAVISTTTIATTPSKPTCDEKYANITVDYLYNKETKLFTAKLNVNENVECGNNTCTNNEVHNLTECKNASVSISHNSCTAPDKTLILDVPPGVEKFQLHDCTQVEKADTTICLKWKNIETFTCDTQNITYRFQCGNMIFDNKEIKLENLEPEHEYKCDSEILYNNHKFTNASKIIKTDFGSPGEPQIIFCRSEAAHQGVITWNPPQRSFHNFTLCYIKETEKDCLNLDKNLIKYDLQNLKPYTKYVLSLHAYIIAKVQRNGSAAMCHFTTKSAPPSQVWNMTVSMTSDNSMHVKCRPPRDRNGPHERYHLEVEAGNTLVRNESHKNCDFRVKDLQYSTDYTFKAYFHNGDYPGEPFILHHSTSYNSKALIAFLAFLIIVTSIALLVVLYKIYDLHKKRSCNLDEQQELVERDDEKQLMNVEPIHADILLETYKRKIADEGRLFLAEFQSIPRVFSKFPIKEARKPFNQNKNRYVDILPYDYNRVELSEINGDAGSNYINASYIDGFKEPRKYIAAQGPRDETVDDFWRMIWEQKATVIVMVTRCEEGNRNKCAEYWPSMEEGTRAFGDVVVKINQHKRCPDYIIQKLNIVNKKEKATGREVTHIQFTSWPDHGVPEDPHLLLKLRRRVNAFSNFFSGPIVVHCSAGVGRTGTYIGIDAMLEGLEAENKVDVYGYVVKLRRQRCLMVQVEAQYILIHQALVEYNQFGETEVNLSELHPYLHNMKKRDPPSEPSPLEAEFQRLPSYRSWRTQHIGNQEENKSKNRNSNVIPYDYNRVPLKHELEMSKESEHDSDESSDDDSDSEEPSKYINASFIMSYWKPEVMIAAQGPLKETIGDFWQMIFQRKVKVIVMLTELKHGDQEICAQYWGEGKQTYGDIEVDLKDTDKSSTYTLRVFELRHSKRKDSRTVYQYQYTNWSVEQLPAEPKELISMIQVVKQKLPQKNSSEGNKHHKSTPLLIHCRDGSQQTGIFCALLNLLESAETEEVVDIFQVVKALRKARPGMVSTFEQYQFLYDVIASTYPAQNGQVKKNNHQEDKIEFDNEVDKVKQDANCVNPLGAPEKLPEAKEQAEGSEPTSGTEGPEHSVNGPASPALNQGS

Compound	Activity (KG-1 [4]) [%]	inhibition at 5 µM (KG-1 [5]) [%]	IC50 (MDA-MB-231 [6]) [nM]	inhibition at 1 µM (MDA-MB-231 [7]) [%]	IC50 [8] [nM]	inhibition at 1 µM [9] [%]	IC50 (DU-145 [10]) [nM]	inhibition at 1 µM (DU-145 [11]) [%]	IC50 (KG-1 [12]) [nM]	inhibition at 1 µM (KG-1 [13]) [%]	Activity [19] [%]	Activity (KG-1 [20]) [%]	other results
O=C(O)/C=C/c1ccc(-c2ccc(O)c(C34CC5CC(CC(C5)C3)C4)c2)c(Cl)c1	30	67	1800	32	400	79	500	76	300	44	87	55	Activity (MDA-MB-231 [1]): 43%; IC50 [2]: 300 nM; inhibition at 0.5 µM [3]: 60%; IC50 [14]: 300 nM; Activity (HMVE [15]): Dose-dependent effect; Activity [16]: 64%; Activity (HMVE [17]): inactive; Activity (HMVE [18]): inactive
O=C(O)c1cccc2c(-c3ccc(O)c(C45CC6CC(CC(C6)C4)C5)c3)cccc12													Activity (MDA-MB-231 [21]): 4%
O=C1NC(=O)/C(=C/c2ccc(-c3ccc(O)c(C45CC6CC(CC(C6)C4)C5)c3)c(Cl)c2)S1	8	41	18000	0	3600	17	3700	17	14000	28	37	10	IC50 [22]: 2200 nM; inhibition at 1 µM [23]: 30%; inhibition [24]: 53%
